Laboratory results taken from ChEMBL document CHEMBL3045708, “Potential antagonistic effects of nine natural fatty acids against Meloidogyne incognita” (2012).

Assays:
Type in all cases: functional
Meloidogyne incognita [1] = experiment: Nematicidal activity against second-stage juvenile of Meloidogyne incognita (root-knot nematode) assessed as mortality at 25 degC at 1000 umol/L after 24 hr Rvb = 1.47 to 2.51%)
Meloidogyne incognita [2] = experiment: Nematicidal activity against second-stage juvenile of Meloidogyne incognita (root-knot nematode) assessed as mortality at 25 degC at 1000 umol/L after 12 hr (reference value: 1.79 to 3.30%)
Meloidogyne incognita [3] = experiment: Nematicidal activity against second-stage juvenile of Meloidogyne incognita (root-knot nematode) assessed as mortality at 25 degC at 100 umol/L after 24 hr (reference value: 1.47 to 2.51%)
Meloidogyne incognita [4] = experiment: Nematicidal activity against second-stage juvenile of Meloidogyne incognita (root-knot nematode) assessed as mortality at 25 degC at 100 umol/L after 12 hr (reference value: 1.79 to 3.30%)
Meloidogyne incognita [5] = experiment: Nematicidal activity against Meloidogyne incognita (root-knot nematode) assessed as cumulative percentage of egg hatching at 25 degC at 2000 umol/L on day 21 (SDW control = 44.87 +/- 3.93%)
Summary of the method: (§1)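 Eggs (500 in 1 mL suspension) held on a 1 cm sieve of 35 μm pore, set in the center well of a 24-well plate. About 2 mL of fatty acid solution (final 100, 1000 or 2000 μmol/L) was added, reaching only the sieve bottom. The fatty acid was dissolved in acetone/Tween-80/DMSO medium and diluted with sterile distilled water. SDW and medium served as controls. One treatment per plate, six replicates, parafilm-sealed, 25 °C. Hatched J2s were counted and the solution renewed on days 3, 7, 14 and 21; values are cumulative % hatch as mean ± SE.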

Meloidogyne incognita [6] = experiment: Nematicidal activity against Meloidogyne incognita (root-knot nematode) assessed as cumulative percentage of egg hatching at 25 degC at 1000 umol/L on day 21 (SDW control = 44.87 +/- 3.93%); summary of the method: as §1
Meloidogyne incognita [7] = experiment: Nematicidal activity against Meloidogyne incognita (root-knot nematode) assessed as cumulative percentage of egg hatching at 25 degC at 100 umol/L on day 21 (SDW control = 44.87 +/- 3.93%); summary of the method: as §1
Meloidogyne incognita [8] = experiment: Nematicidal activity against Meloidogyne incognita (root-knot nematode) assessed as cumulative percentage of egg hatching at 25 degC at 2000 umol/L on day 14 (SDW control = 35.77 +/- 4.48%); summary of the method: as §1
Meloidogyne incognita [9] = experiment: Nematicidal activity against Meloidogyne incognita (root-knot nematode) assessed as cumulative percentage of egg hatching at 25 degC at 1000 umol/L on day 14 (SDW control = 35.77 +/- 4.48%); summary of the method: as §1
Meloidogyne incognita [10] = experiment: Nematicidal activity against Meloidogyne incognita (root-knot nematode) assessed as cumulative percentage of egg hatching at 25 degC at 100 umol/L on day 14 (SDW control = 35.77 +/- 4.48%); summary of the method: as §1
Meloidogyne incognita [11] = experiment: Nematicidal activity against Meloidogyne incognita (root-knot nematode) assessed as cumulative percentage of egg hatching at 25 degC at 2000 umol/L on day 7 (SDW control = 12.63 +/- 3.84%); summary of the method: as §1
Meloidogyne incognita [12] = experiment: Nematicidal activity against Meloidogyne incognita (root-knot nematode) assessed as cumulative percentage of egg hatching at 25 degC at 1000 umol/L on day 7 (SDW control = 12.63 +/- 3.84%); summary of the method: as §1
Meloidogyne incognita [13] = experiment: Nematicidal activity against Meloidogyne incognita (root-knot nematode) assessed as cumulative percentage of egg hatching at 25 degC at 100 umol/L on day 7 (SDW control = 12.63 +/- 3.84%); summary of the method: as §1
Meloidogyne incognita [14] = experiment: Nematicidal activity against Meloidogyne incognita (root-knot nematode) assessed as cumulative percentage of egg hatching at 25 degC at 2000 umol/L on day 3 (SDW control = 0.57 +/- 0.37%); summary of the method: as §1
Meloidogyne incognita [15] = experiment: Nematicidal activity against Meloidogyne incognita (root-knot nematode) assessed as cumulative percentage of egg hatching at 25 degC at 1000 umol/L on day 3 (SDW control = 0.57 +/- 0.37%); summary of the method: as §1
Meloidogyne incognita [16] = experiment: Nematicidal activity against Meloidogyne incognita (root-knot nematode) root-knot nematodes assessed as cumulative percentage of egg hatching at 25 degC at 100 umol/L on day 3 (SDW control = 0.57 +/- 0.37%); summary of the method: as §1
Meloidogyne incognita [17] = experiment: Nematicidal activity against second-stage juvenile of Meloidogyne incognita (root-knot nematode) assessed as mortality at 25 degC at 2000 umol/L after 24 hr Rvb = 1.47 to 2.51%)
Meloidogyne incognita [18] = experiment: Nematicidal activity against second-stage juvenile of Meloidogyne incognita (root-knot nematode) assessed as mortality at 25 degC at 2000 umol/L after 12 hr (reference value: 1.79 to 3.30%)

## CCCC(=O)O [BUTYRIC ACID]
Meloidogyne incognita [1]
  mortality at 1000 µM: 2.34%
Meloidogyne incognita [2]
  mortality at 1000 µM: 3.34%
Meloidogyne incognita [3]
  mortality at 100 µM: 2.91%
Meloidogyne incognita [4]
  mortality at 100 µM: 2.55%
Meloidogyne incognita [5]
  Activity: 14.13%
Meloidogyne incognita [6]
  Activity: 21.47%
Meloidogyne incognita [7]
  Activity: 20.37%
Meloidogyne incognita [8]
  Activity: 8.17%
Meloidogyne incognita [9]
  Activity: 17.17%
Meloidogyne incognita [10]
  Activity: 13.9%
Meloidogyne incognita [11]
  Activity: 4.47%
Meloidogyne incognita [12]
  Activity: 7.87%
Meloidogyne incognita [13]
  Activity: 6.7%
Meloidogyne incognita [14]
  Activity: 0.67%
Meloidogyne incognita [15]
  Activity: 2%
Meloidogyne incognita [16]
  Activity: 1.6%
Meloidogyne incognita [17]
  mortality at 2000 µM: 3.28%
Meloidogyne incognita [18]
  mortality at 2000 µM: 3.23%

## CCCCCCCC(=O)O [OCTANOIC ACID]
Meloidogyne incognita [1]
  mortality at 1000 µM: 1.08%
Meloidogyne incognita [2]
  mortality at 1000 µM: 65.6%
Meloidogyne incognita [3]
  mortality at 100 µM: 40.5%
Meloidogyne incognita [4]
  mortality at 100 µM: 1.65%
Meloidogyne incognita [5]
  Activity: 15.07%
Meloidogyne incognita [6]
  Activity: 21%
Meloidogyne incognita [7]
  Activity: 30.93%
Meloidogyne incognita [8]
  Activity: 13.07%
Meloidogyne incognita [9]
  Activity: 16.87%
Meloidogyne incognita [10]
  Activity: 23.63%
Meloidogyne incognita [12]
  Activity: 9.03%
Meloidogyne incognita [13]
  Activity: 8.6%
Meloidogyne incognita [14]
  Activity: 0.73%
Meloidogyne incognita [15]
  Activity: 2.6%
Meloidogyne incognita [16]
  Activity: 2.3%
Meloidogyne incognita [17]
  mortality at 2000 µM: 56.4%
Meloidogyne incognita [18]
  mortality at 2000 µM: 49.9%

## CCCCCCCCCCCCCC(=O)O [MYRISTIC ACID]
Meloidogyne incognita [1]
  mortality at 1000 µM: 1.57%
Meloidogyne incognita [2]
  mortality at 1000 µM: 2.29%
Meloidogyne incognita [3]
  mortality at 100 µM: 2.46%
Meloidogyne incognita [4]
  mortality at 100 µM: 1.31%
Meloidogyne incognita [5]
  Activity: 20%
Meloidogyne incognita [6]
  Activity: 23.97%
Meloidogyne incognita [7]
  Activity: 27.67%
Meloidogyne incognita [8]
  Activity: 12%
Meloidogyne incognita [9]
  Activity: 12.93%
Meloidogyne incognita [10]
  Activity: 18.4%
Meloidogyne incognita [11]
  Activity: 1.53%
Meloidogyne incognita [12]
  Activity: 1.47%
Meloidogyne incognita [13]
  Activity: 8.87%
Meloidogyne incognita [14]
  Activity: 0.27%
Meloidogyne incognita [15]
  Activity: 0.37%
Meloidogyne incognita [16]
  Activity: 1.8%
Meloidogyne incognita [17]
  mortality at 2000 µM: 3.76%
Meloidogyne incognita [18]
  mortality at 2000 µM: 2.11%

## CCCCCCCCCC(=O)O [DECANOIC ACID]
Meloidogyne incognita [1]
  mortality at 1000 µM: 1.63%
Meloidogyne incognita [2]
  mortality at 1000 µM: 16.9%
Meloidogyne incognita [3]
  mortality at 100 µM: 5.16%
Meloidogyne incognita [4]
  mortality at 100 µM: 2.01%
Meloidogyne incognita [5]
  Activity: 7.1%
Meloidogyne incognita [6]
  Activity: 16.4%
Meloidogyne incognita [7]
  Activity: 25.93%
Meloidogyne incognita [8]
  Activity: 4.8%
Meloidogyne incognita [9]
  Activity: 11.5%
Meloidogyne incognita [10]
  Activity: 19.57%
Meloidogyne incognita [11]
  Activity: 2.07%
Meloidogyne incognita [12]
  Activity: 4.77%
Meloidogyne incognita [13]
  Activity: 4.73%
Meloidogyne incognita [14]
  Activity: 0.23%
Meloidogyne incognita [15]
  Activity: 0.97%
Meloidogyne incognita [16]
  Activity: 0.43%
Meloidogyne incognita [17]
  mortality at 2000 µM: 61%
Meloidogyne incognita [18]
  mortality at 2000 µM: 25.2%

## CCCCC/C=C\C/C=C\CCCCCCCC(=O)O [LINOLEIC ACID]
Meloidogyne incognita [1]
  mortality at 1000 µM: 3.3%
Meloidogyne incognita [2]
  mortality at 1000 µM: 4.72%
Meloidogyne incognita [3]
  mortality at 100 µM: 3.72%
Meloidogyne incognita [4]
  mortality at 100 µM: 3.12%
Meloidogyne incognita [5]
  Activity: 11.33%
Meloidogyne incognita [6]
  Activity: 29.47%
Meloidogyne incognita [7]
  Activity: 37.97%
Meloidogyne incognita [8]
  Activity: 5.87%
Meloidogyne incognita [9]
  Activity: 20.43%
Meloidogyne incognita [10]
  Activity: 29.8%
Meloidogyne incognita [11]
  Activity: 2.3%
Meloidogyne incognita [12]
  Activity: 6.6%
Meloidogyne incognita [13]
  Activity: 6.17%
Meloidogyne incognita [14]
  Activity: 0.33%
Meloidogyne incognita [15]
  Activity: 0.13%
Meloidogyne incognita [16]
  Activity: 0.33%
Meloidogyne incognita [17]
  mortality at 2000 µM: 5.1%
Meloidogyne incognita [18]
  mortality at 2000 µM: 3.41%

## CCCCCCCCCCCC(=O)O [DODECANOATE]
Meloidogyne incognita [1]
  mortality at 1000 µM: 2.46%
Meloidogyne incognita [2]
  mortality at 1000 µM: 21.3%
Meloidogyne incognita [3]
  mortality at 100 µM: 15.8%
Meloidogyne incognita [4]
  mortality at 100 µM: 1.22%
Meloidogyne incognita [5]
  Activity: 20.77%
Meloidogyne incognita [6]
  Activity: 24.17%
Meloidogyne incognita [7]
  Activity: 27.1%
Meloidogyne incognita [8]
  Activity: 17.47%
Meloidogyne incognita [9]
  Activity: 20.37%
Meloidogyne incognita [10]
  Activity: 20.1%
Meloidogyne incognita [11]
  Activity: 7.57%
Meloidogyne incognita [12]
  Activity: 12.7%
Meloidogyne incognita [13]
  Activity: 4.73%
Meloidogyne incognita [14]
  Activity: 1.6%
Meloidogyne incognita [15]
  Activity: 3.67%
Meloidogyne incognita [16]
  Activity: 0.5%
Meloidogyne incognita [17]
  mortality at 2000 µM: 41.3%
Meloidogyne incognita [18]
  mortality at 2000 µM: 38%

## CCCCCCCC/C=C\CCCCCCCC(=O)O [OLEIC ACID]
Meloidogyne incognita [1]
  mortality at 1000 µM: 2.42%
Meloidogyne incognita [2]
  mortality at 1000 µM: 4.52%
Meloidogyne incognita [3]
  mortality at 100 µM: 3.54%
Meloidogyne incognita [4]
  mortality at 100 µM: 3.54%
Meloidogyne incognita [5]
  Activity: 21.8%
Meloidogyne incognita [6]
  Activity: 25.57%
Meloidogyne incognita [7]
  Activity: 24.93%
Meloidogyne incognita [8]
  Activity: 16.53%
Meloidogyne incognita [9]
  Activity: 18.53%
Meloidogyne incognita [10]
  Activity: 16.6%
Meloidogyne incognita [11]
  Activity: 7.47%
Meloidogyne incognita [12]
  Activity: 6.03%
Meloidogyne incognita [13]
  Activity: 6.07%
Meloidogyne incognita [14]
  Activity: 1.23%
Meloidogyne incognita [15]
  Activity: 0.67%
Meloidogyne incognita [16]
  Activity: 1.47%
Meloidogyne incognita [17]
  mortality at 2000 µM: 4.58%
Meloidogyne incognita [18]
  mortality at 2000 µM: 4.49%

## CCCCCCCCCCCCCCCC(=O)O [PALMITIC ACID]
Meloidogyne incognita [1]
  mortality at 1000 µM: 3.03%
Meloidogyne incognita [2]
  mortality at 1000 µM: 6.71%
Meloidogyne incognita [3]
  mortality at 100 µM: 3.36%
Meloidogyne incognita [4]
  mortality at 100 µM: 3.33%
Meloidogyne incognita [5]
  Activity: 20.17%
Meloidogyne incognita [6]
  Activity: 13.4%
Meloidogyne incognita [7]
  Activity: 22.3%
Meloidogyne incognita [8]
  Activity: 17.23%
Meloidogyne incognita [9]
  Activity: 9.53%
Meloidogyne incognita [10]
  Activity: 15.07%
Meloidogyne incognita [11]
  Activity: 6.63%
Meloidogyne incognita [12]
  Activity: 2.8%
Meloidogyne incognita [13]
  Activity: 5.73%
Meloidogyne incognita [14]
  Activity: 0.7%
Meloidogyne incognita [15]
  Activity: 0.23%
Meloidogyne incognita [16]
  Activity: 1.13%
Meloidogyne incognita [17]
  mortality at 2000 µM: 4.91%
Meloidogyne incognita [18]
  mortality at 2000 µM: 5.44%

## CCCCCC(=O)O [HEXANOATE]
Meloidogyne incognita [1]
  mortality at 1000 µM: 2.29%
Meloidogyne incognita [2]
  mortality at 1000 µM: 1.09%
Meloidogyne incognita [3]
  mortality at 100 µM: 1.5%
Meloidogyne incognita [4]
  mortality at 100 µM: 0.39%
Meloidogyne incognita [5]
  Activity: 19.67%
Meloidogyne incognita [6]
  Activity: 21.2%
Meloidogyne incognita [7]
  Activity: 15.97%
Meloidogyne incognita [8]
  Activity: 14.4%
Meloidogyne incognita [9]
  Activity: 16.67%
Meloidogyne incognita [10]
  Activity: 9.57%
Meloidogyne incognita [11]
  Activity: 6.4%
Meloidogyne incognita [12]
  Activity: 7.67%
Meloidogyne incognita [13]
  Activity: 2.97%
Meloidogyne incognita [14]
  Activity: 0.8%
Meloidogyne incognita [15]
  Activity: 2.77%
Meloidogyne incognita [16]
  Activity: 0.87%
Meloidogyne incognita [17]
  mortality at 2000 µM: 4.44%
Meloidogyne incognita [18]
  mortality at 2000 µM: 2.02%
